GI50 data for 31 molecules are collected here from ChEMBL document CHEMBL4428071 (J Med Chem, 2016).

What is called GI50 is the concentration giving 50% growth inhibition.

Data set [1] deals with Mast/stem cell growth factor receptor Kit (Homo sapiens), P10721 [T670I]. Description: Inhibition of TEL-fused cKIT T670I mutant (unknown origin) expressed in mouse BA/F3 cells assessed as cell growth inhibition after 72 hrs by cell titer-glo assay. The data set is classed as cell-based. In short, it runs like this: (§1)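 Cells seeded at 3000 per well and exposed to serial compound dilutions for 72 h. Viability read by CellTiter-Glo luminescence and normalised to DMSO controls; mean of three independent measurements. BaF3 lines kept IL-3-free in RPMI 1640/10% FBS after retroviral transduction and puromycin selection. GIST lines grown in DMEM/10% FBS.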
Mast/stem cell growth factor receptor Kit (Homo sapiens), P10721 [T670I], sequence (P10721 whole entry T670I, the tested form may be a part): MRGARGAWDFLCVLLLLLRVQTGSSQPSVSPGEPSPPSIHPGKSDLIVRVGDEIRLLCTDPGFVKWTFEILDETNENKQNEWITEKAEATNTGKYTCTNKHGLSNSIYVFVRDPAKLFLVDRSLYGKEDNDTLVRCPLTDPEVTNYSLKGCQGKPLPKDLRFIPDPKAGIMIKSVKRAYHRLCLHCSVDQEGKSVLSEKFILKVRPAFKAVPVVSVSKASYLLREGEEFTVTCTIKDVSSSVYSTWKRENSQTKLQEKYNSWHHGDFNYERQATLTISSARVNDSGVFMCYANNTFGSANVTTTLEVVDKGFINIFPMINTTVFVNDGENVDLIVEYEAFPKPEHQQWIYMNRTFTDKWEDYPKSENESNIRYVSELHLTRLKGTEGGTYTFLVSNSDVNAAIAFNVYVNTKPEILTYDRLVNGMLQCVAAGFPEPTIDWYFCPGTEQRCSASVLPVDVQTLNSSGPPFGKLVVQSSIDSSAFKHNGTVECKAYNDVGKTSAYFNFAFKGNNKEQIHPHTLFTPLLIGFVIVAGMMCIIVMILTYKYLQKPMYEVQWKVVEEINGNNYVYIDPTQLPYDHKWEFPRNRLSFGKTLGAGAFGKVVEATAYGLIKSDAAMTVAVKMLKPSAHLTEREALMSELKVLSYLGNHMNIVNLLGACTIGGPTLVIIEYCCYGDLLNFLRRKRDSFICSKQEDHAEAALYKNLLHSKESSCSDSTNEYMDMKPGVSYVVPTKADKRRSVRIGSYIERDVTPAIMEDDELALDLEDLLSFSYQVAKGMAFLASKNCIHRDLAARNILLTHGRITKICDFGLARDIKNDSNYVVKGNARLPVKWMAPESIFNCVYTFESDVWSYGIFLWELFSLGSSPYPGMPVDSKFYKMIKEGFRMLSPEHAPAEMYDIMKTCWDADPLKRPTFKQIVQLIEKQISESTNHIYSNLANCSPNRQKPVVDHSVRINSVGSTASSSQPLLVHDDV

The target in data set [2] is T1, Mast/stem cell growth factor receptor Kit (Homo sapiens, UniProt P10721). Put plainly: Inhibition of TEL-fused cKIT (unknown origin) expressed in mouse BA/F3 cells assessed as cell growth inhibition after 72 hrs by cell titer-glo assay. It counts as cell-based. A general note: ATP-based viability assays read luminescence as a measure of living cells.
T1 sequence (P10721 whole entry, the tested form may be a part): as the sequence (P10721 whole entry T670I, the tested form may be a part) above, with I670T counted along it
Data set [3] in a line: Cytotoxicity mouse BA/F3 cells assessed as cell growth inhibition after 72 hrs by cell titer-glo assay. It counts as cell-based, BaF3. In outline:
as §1

Data set [4] relates to Mast/stem cell growth factor receptor Kit (Homo sapiens), P10721 [D816V]. Description: Inhibition of TEL-fused cKIT D816V mutant (unknown origin) expressed in mouse BA/F3 cells assessed as cell growth inhibition after 72 hrs by cell titer-glo assay. It counts as cell-based. In short, it runs like this:
as §1

Data set [5] has as its system Mast/stem cell growth factor receptor Kit (Homo sapiens), P10721 [V654A]. Put plainly: Inhibition of TEL-fused cKIT V654A mutant (unknown origin) expressed in mouse BA/F3 cells assessed as cell growth inhibition after 72 hrs by cell titer-glo assay. It counts as cell-based. In short, it runs like this: as §1
Data set [6] concerns Mast/stem cell growth factor receptor Kit (Homo sapiens), P10721 [V559D,T670I]. Put plainly: Inhibition of TEL-fused cKIT T670I/V559D double mutant (unknown origin) expressed in mouse BA/F3 cells assessed as cell growth inhibition after 72 hrs by cell titer-glo assay. It counts as cell-based. In short, it runs like this:
as §1

The species entered for another data set is Homo sapiens. Put plainly: Inhibition of TEL-fused cKIT L567P mutant (unknown origin) expressed in mouse BA/F3 cells assessed as cell growth inhibition after 72 hrs by cell titer-glo assay. It counts as cell-based. In outline: as §1
The target of data set [7] is T1, Mast/stem cell growth factor receptor Kit. Description: Inhibition of wild type cKIT in human GIST-T1 cells assessed as cell growth inhibition after 72 hrs by cell titer-glo assay. The data set is classed as cell-based. In short, it runs like this:
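GIST-T1 cells (cKIT wt) grown in DMEM with 10% FBS and 1% penicillin/streptomycin at 37 °C, 5% CO2. Viability read by CellTiter-Glo luminescence and normalized to DMSO controls. GI50 taken from the mean of three independent measurements.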

The test system of data set [8] is Mast/stem cell growth factor receptor Kit (Homo sapiens), P10721 [V559D,V654A]. Description: Inhibition of TEL-fused cKIT V559D/V654A double mutant (unknown origin) expressed in mouse BA/F3 cells assessed as cell growth inhibition after 72 hrs by cell titer-glo assay. It counts as cell-based. In short, it runs like this:
as §1

Mast/stem cell growth factor receptor Kit (Homo sapiens), P10721 [V654A], sequence (P10721 whole entry V654A, the tested form may be a part): as the sequence (P10721 whole entry T670I, the tested form may be a part) above, with V654A, I670T counted along it
Mast/stem cell growth factor receptor Kit (Homo sapiens), P10721 [V559D,T670I], sequence (P10721 whole entry V559D/T670I, the tested form may be a part): as the sequence (P10721 whole entry T670I, the tested form may be a part) above, with V559D counted along it
Mast/stem cell growth factor receptor Kit (Homo sapiens), P10721 [V559D,V654A], sequence (P10721 whole entry V559D/V654A, the tested form may be a part): as the sequence (P10721 whole entry T670I, the tested form may be a part) above, with V559D, V654A, I670T counted along it
Mast/stem cell growth factor receptor Kit (Homo sapiens), P10721 [D816V], sequence (P10721 whole entry D816V, the tested form may be a part): as the sequence (P10721 whole entry T670I, the tested form may be a part) above, with I670T, D816V counted along it

`COc1cc2nccc(Oc3cccc(NC(=O)Nc4ccc(N5CCC(NC(=O)C6CCCN(C(=O)OC(C)(C)C)C6)CC5)c(C(F)(F)F)c4)c3)c2cc1OC` (stereo not drawn): the figures for the GI50 in data set [1] and in data set [2] were 170 nM and 130 nM, respectively. In addition, in data set [3], the GI50 at 72 h amounted to 510 nM.
In the same order, the values of `COc1cc2nccc(Oc3cccc(NC(=O)Nc4ccc(N5CCC(NC(=O)c6cccnc6)CC5)c(C(F)(F)F)c4)c3)c2cc1OC` are 321 nM, 20 nM and 7000 nM.
In the same order, the values of `COc1cc2nccc(Oc3cccc(NC(=O)Nc4ccc(N5CCC(NC(=O)C6CCOCC6)CC5)c(C(F)(F)F)c4)c3)c2cc1OC` are 83 nM, 87 nM and 2900 nM.
`COc1cc2nccc(Oc3cccc(NC(=O)Nc4ccc(N5CCC(NC(=O)C6=CCCCC6)CC5)c(C(F)(F)F)c4)c3)c2cc1OC`: the GI50 in data set [1] and in data set [2] was 760 nM throughout. Moreover, the 50% growth inhibitory concentration (GI50) at 72 h in [3] worked out at 1100 nM.
With `CCC(=O)NC1CCN(c2ccc(NC(=O)Nc3cccc(Oc4ccnc5cc(OC)c(OC)cc45)c3)cc2)CC1`, the 50% growth inhibitory concentration (GI50) in [1] and in data set [2] was above 10000 nM throughout. In data set [3], the GI50 at 72 h was above 10000 nM.
For the molecule `COc1cc2nccc(Oc3cccc(NC(=O)Nc4ccc(N5CCC(NC(=O)CCN6CCOCC6)CC5)c(C(F)(F)F)c4)c3)c2cc1OC`, the GI50 amounted to 59 nM in data set [1] and 42 nM in [2]. For the same molecule, the GI50 at 72 h in [3] was 3600 nM.
The matching figures for `COc1cc2nccc(Oc3cccc(NC(=O)Nc4ccc(N5CCC(NC(=O)CN(C)C)CC5)c(C(F)(F)F)c4)c3)c2cc1OC`: 53 nM, 38 nM and 2900 nM.
The matching figures for `COc1cc2nccc(Oc3cccc(NC(=O)Nc4ccc(N5CCC(NC(=O)CN6CCCC(C)C6)CC5)c(C(F)(F)F)c4)c3)c2cc1OC` (stereo not drawn): 200 nM, 330 nM and 870 nM.
`COc1cc2nccc(Oc3cccc(NC(=O)Nc4ccc(N5CCC(NC(=O)CCN6CCCCC6)CC5)c(C(F)(F)F)c4)c3)c2cc1OC`: the figures for the GI50 in data set [1] and in data set [2] were 260 nM and 440 nM, respectively. Also, the GI50 at 72 h in data set [3] is 7600 nM.
In the same order, the values of `COc1cc2nccc(Oc3cccc(NC(=O)Nc4ccc(N5CCC(NC(=O)C6CCN(C(=O)C7CC7)CC6)CC5)c(C(F)(F)F)c4)c3)c2cc1OC` are 120 nM, 130 nM and 800 nM.
The matching figures for `COc1cc2nccc(Oc3cccc(NC(=O)Nc4ccc(N5CCC(NS(=O)(=O)C6CC6)CC5)c(C(F)(F)F)c4)c3)c2cc1OC`: 63 nM, 140 nM and 1900 nM.
The matching figures for `COc1cc2nccc(Oc3cccc(NC(=O)Nc4ccc(N5CCC(NS(C)(=O)=O)CC5)c(C(F)(F)F)c4)c3)c2cc1OC`: 3800 nM, 3900 nM and above 10000 nM.
For `COc1cc2nccc(Oc3cccc(NC(=O)Nc4ccc(N5CCC(NC(=O)CN6CCCCC6)CC5)c(C(F)(F)F)c4)c3)c2cc1OC`, the figures for the GI50 in data set [1] and in [2] were 37 nM and 120 nM, respectively. Besides, the GI50 at 72 h in [3] stood at 480 nM.
As for `CCN(CC)CCNC(=O)c1c(C)[nH]c(/C=C2\C(=O)Nc3ccc(F)cc32)c1C` [SUNITINIB], the GI50 in [4] came to 420 nM; in data set [5] it was 6 nM; in data set [1], 5 nM; in data set [6] it was 7 nM; in the data set filed under Homo sapiens, 3 nM; in data set [7] it was 5 nM. The GI50 in [8] turned out to be 6 nM. Also, the GI50 at 72 h in [3] was determined as 1600 nM.
As to `CCC(=O)Nc1ccc(N2CCC(NC(=O)Nc3cccc(Oc4ccnc5cc(OC)c(OC)cc45)c3)CC2)c(C(F)(F)F)c1`, the values for the concentration for 50% growth inhibition (GI50) in data set [1] and in data set [2] were above 10000 nM and 340 nM, respectively. Moreover, in data set [3], the GI50 at 72 h is above 10000 nM.
In the case of `CCCS(=O)(=O)NC1CCN(c2ccc(NC(=O)Nc3cccc(Oc4ccnc5cc(OC)c(OC)cc45)c3)cc2C(F)(F)F)CC1`, the GI50 in [1] is 950 nM; in data set [2] it was 59 nM. Further, the GI50 at 72 h in data set [3] was determined as 4230 nM.
`COc1cc2nccc(Oc3cccc(NC(=O)Nc4ccc(N5CCC(NC(=O)CCC6CCCCN6C)CC5)c(C(F)(F)F)c4)c3)c2cc1OC` (stereo not drawn): the figures for the GI50 in data set [1] and in data set [2] were 200 nM and 190 nM, respectively. Besides, the GI50 at 72 h in data set [3] came out at 1200 nM.
The matching figures for `CCC(=O)NC1CCN(c2ccc(NC(=O)C3(C(=O)Nc4cccc(Oc5ccnc6cc(OC)c(OC)cc56)c4)CC3)cc2C(F)(F)F)CC1`: above 10000 nM, above 10000 nM and above 10000 nM.
In the same order, the values of `CCC(=O)NC1CCN(c2ccc(C(=O)Nc3cccc(Oc4ccnc5cc(OC)c(OC)cc45)c3)cc2C(F)(F)F)CC1` are 2700 nM, 400 nM and above 10000 nM.
As to `COc1cc2nccc(Oc3cccc(NC(=O)Nc4ccc(N5CCC(NC(=O)CC(C)(C)C)CC5)c(C(F)(F)F)c4)c3)c2cc1OC`, the GI50 in data set [1] is 340 nM; in [2], 430 nM. For the same molecule, the GI50 at 72 h in data set [3] was above 10000 nM.
Turning to `COc1cc2nccc(Oc3cccc(NC(=O)Nc4ccc(N5CCC(NC(=O)CN)CC5)c(C(F)(F)F)c4)c3)c2cc1OC`, the values for the GI50 in data set [1] and in [2] were 581 nM and 130 nM, respectively. The GI50 at 72 h in [3] was found to be 5000 nM.
Take `CCN1CCC(C(=O)NC2CCN(c3ccc(NC(=O)Nc4cccc(Oc5ccnc6cc(OC)c(OC)cc56)c4)cc3C(F)(F)F)CC2)CC1`: the GI50 turned out to be 87 nM in data set [1] and 39 nM in data set [2]. Besides, in data set [3], the GI50 at 72 h is 1300 nM.
The matching figures for `CCC(=O)NC1CCN(c2ccc(NC(=O)Nc3cccc(Oc4ccnc5cc(OC)c(OC)cc45)c3)cc2C(F)(F)F)CC1`: 71 nM, 120 nM and 1500 nM.
The matching figures for `CCS(=O)(=O)NC1CCN(c2ccc(NC(=O)Nc3cccc(Oc4ccnc5cc(OC)c(OC)cc45)c3)cc2C(F)(F)F)CC1`: 330 nM, 34 nM and 6200 nM.
The matching figures for `COc1cc2nccc(Oc3cccc(NC(=O)Nc4ccc(N5CCC(NC(=O)C6CCN(C(C)=O)CC6)CC5)c(C(F)(F)F)c4)c3)c2cc1OC`: 230 nM, 59 nM and 3400 nM.
For the molecule `COc1cc2nccc(Oc3cccc(NC(=O)Nc4ccc(N5CCC(NC(=O)C6CCN(C)CC6)CC5)c(C(F)(F)F)c4)c3)c2cc1OC`, the GI50 came to 81 nM in [1] and 160 nM in data set [2]. In addition, in data set [3], the 50% growth inhibitory concentration (GI50) at 72 h was 1700 nM.
In the same order, the values of `COc1cc2nccc(Oc3cccc(NC(=O)Nc4ccc(N5CCC(CNC(=O)CCC6CCCCN6C)CC5)c(C(F)(F)F)c4)c3)c2cc1OC` (stereo not drawn) are 460 nM, 250 nM and 4400 nM.
Turning to `CCC(=O)NC1CCCN(c2ccc(NC(=O)Nc3cccc(Oc4ccnc5cc(OC)c(OC)cc45)c3)cc2C(F)(F)F)C1` (stereo not drawn), the values for the GI50 in data set [1] and in [2] were 920 nM and 280 nM, respectively. Besides, the GI50 at 72 h in data set [3] stood at 1310 nM.
In the same order, the values of `COc1cc2nccc(Oc3cccc(NC(=O)Nc4ccc(N5CCC(NC(C)=O)CC5)c(C(F)(F)F)c4)c3)c2cc1OC` are 46 nM, 110 nM and 7100 nM.
In the same order, the values of `COc1cc2nccc(Oc3cccc(NC(=O)Nc4ccc(N5CCC(NC(=O)C6CCNC(C)C6)CC5)c(C(F)(F)F)c4)c3)c2cc1OC` (stereo not drawn) are 650 nM, 460 nM and 4000 nM.
Turning to `COc1cc2nccc(Oc3cccc(NC(=O)Nc4ccc(N5CCC(NC(=O)C(C)N)CC5)c(C(F)(F)F)c4)c3)c2cc1OC` (single isomer, unassigned), the 50% growth inhibitory concentration (GI50) in [1] was found to be 480 nM; in [2], 120 nM. Moreover, the GI50 at 72 h in data set [3] was 3000 nM.
